# Experimental data from article PMC3361572 (Chemistry & biology, 2012).
# What was measured:
# [1] = no reference given; cited from earlier work
# MAGL [2] = target: T1, MAGL (Mus musculus, UniProt O35678); test: competitive ABPP, mouse brain membrane proteome; format: biochemical; conditions: mouse brain proteome, competitive ABPP
# T1 sequence (O35678 1-303): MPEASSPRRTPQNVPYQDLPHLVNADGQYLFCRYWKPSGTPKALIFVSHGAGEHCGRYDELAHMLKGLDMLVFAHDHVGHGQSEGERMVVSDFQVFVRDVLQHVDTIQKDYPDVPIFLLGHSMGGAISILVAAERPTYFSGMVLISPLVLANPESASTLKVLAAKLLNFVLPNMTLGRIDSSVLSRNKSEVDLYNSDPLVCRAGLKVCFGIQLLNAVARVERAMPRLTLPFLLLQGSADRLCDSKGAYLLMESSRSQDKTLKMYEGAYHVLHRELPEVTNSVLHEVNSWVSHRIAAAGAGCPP
# FAAH [3] = target: T2, FAAH (Mus musculus, UniProt O08914); test: competitive ABPP, mouse brain membrane proteome; format: biochemical
# T2 sequence (O08914 1-579): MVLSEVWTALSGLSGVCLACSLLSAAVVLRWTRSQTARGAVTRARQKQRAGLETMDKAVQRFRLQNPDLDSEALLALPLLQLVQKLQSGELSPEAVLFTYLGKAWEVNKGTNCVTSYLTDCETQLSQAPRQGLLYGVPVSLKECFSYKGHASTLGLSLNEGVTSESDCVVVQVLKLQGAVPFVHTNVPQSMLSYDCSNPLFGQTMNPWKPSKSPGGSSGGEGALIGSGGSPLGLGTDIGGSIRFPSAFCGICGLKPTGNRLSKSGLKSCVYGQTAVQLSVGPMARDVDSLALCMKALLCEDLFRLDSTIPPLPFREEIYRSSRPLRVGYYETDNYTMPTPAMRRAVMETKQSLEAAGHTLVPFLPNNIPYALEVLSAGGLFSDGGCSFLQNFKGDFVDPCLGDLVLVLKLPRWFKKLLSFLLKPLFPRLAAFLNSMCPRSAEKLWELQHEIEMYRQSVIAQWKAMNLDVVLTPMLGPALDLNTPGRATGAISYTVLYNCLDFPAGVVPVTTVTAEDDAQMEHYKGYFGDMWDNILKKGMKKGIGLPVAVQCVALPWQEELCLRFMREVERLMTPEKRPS
# Summary of the method: (§1)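 Brain (mouse or rat) or mouse lung proteomes were preincubated with the test compound, then treated with the serine hydrolase probe FP-Rh. Samples were separated by SDS-PAGE and read by in-gel fluorescence scanning. Inhibition was taken as reduced FP-Rh labelling of MAGL, ABHD6, FAAH or CES bands, and IC50 values were calculated from quantified gel bands. Three independent experiments.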
# MAGL [4] = target: T3, MAGL (Rattus norvegicus, UniProt Q8R431); test: competitive ABPP, rat brain membrane proteome; format: biochemical; conditions: read-out: IC50 (95% CI), rat MAGL; competitive ABPP, rat brain membrane proteome
# T3 sequence (Q8R431 1-303): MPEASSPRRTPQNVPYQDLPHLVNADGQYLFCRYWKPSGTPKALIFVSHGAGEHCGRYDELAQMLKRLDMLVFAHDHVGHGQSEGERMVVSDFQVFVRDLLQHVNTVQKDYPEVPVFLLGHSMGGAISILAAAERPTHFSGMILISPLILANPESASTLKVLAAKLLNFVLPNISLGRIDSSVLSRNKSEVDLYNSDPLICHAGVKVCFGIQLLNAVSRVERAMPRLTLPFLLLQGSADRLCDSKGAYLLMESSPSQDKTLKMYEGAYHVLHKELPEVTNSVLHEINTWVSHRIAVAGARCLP
# Summary of the method: as §1
# FAAH [5] = target: T4, FAAH (Rattus norvegicus, UniProt P97612); test: competitive ABPP, rat brain membrane proteome; format: biochemical; conditions: read-out: IC50 (95% CI), rat FAAH; competitive ABPP, rat brain membrane proteome
# T4 sequence (P97612 1-579): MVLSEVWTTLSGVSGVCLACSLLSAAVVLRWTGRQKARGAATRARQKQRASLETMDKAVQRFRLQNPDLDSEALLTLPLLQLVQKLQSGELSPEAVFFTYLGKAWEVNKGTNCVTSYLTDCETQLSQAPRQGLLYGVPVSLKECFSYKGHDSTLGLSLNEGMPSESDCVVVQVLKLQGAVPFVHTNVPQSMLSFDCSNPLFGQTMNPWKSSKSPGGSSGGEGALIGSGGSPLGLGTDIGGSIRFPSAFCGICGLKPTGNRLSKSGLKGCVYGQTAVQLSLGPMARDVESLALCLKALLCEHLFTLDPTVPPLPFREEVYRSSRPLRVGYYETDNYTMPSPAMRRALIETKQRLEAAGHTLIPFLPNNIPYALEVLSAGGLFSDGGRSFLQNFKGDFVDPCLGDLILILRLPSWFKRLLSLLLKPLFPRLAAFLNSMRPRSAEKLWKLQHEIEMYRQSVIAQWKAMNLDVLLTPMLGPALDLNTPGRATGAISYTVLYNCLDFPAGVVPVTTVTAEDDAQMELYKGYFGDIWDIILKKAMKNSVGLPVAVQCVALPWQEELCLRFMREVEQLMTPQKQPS
# Summary of the method: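 Rat brain proteome pre-treated with test compound, then labelled with the serine hydrolase-directed fluorophosphonate-rhodamine (FP-Rh) activity-based probe. Proteins separated by SDS-PAGE and detected by in-gel fluorescence scanning. Inhibition scored as loss of FP-Rh labelling of the FAAH band. IC50 calculated from the gel-based ABPP data.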
# hMAGL = target: T5, hMAGL (Homo sapiens, UniProt Q99685); test: competitive ABPP, proteomes of transiently transfected HEK293T cells; format: biochemical; conditions: read-out: IC50 (95% CI), human MAGL, transfected HEK293T cell proteome
# T5 sequence (Q99685 1-303): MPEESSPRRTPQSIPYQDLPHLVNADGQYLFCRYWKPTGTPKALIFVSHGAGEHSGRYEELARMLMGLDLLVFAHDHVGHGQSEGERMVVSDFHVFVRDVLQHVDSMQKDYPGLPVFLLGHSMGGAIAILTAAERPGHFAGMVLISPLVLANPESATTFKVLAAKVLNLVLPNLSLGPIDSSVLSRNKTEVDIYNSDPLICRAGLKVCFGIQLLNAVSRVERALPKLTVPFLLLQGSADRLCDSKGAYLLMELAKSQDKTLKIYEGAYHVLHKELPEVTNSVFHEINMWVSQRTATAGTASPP
# hFAAH = target: T6, hFAAH (Homo sapiens, UniProt O00519); test: as above; format: biochemical; conditions: for IC50: read-out: IC50 (95% CI), human FAAH, competitive ABPP, transfected HEK293T cell proteome
# T6 sequence (O00519 1-579): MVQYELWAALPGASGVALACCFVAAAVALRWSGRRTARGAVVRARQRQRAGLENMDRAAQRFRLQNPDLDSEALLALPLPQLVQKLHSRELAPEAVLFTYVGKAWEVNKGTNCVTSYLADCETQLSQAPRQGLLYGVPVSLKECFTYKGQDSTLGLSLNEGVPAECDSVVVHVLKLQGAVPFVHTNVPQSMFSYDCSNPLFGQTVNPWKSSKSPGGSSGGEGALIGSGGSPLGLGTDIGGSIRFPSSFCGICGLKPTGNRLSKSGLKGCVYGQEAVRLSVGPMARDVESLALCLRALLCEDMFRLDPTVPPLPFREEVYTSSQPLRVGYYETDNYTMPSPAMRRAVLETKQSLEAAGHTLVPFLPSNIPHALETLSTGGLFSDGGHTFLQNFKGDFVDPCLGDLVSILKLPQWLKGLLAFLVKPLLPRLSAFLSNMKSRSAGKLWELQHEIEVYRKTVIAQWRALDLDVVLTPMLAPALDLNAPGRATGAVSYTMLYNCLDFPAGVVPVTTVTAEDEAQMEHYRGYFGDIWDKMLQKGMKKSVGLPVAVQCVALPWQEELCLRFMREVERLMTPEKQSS
# [6] = tested on: other rat brain serine hydrolases; test: competitive ABPP, rat brain proteome, other serine hydrolases; format: biochemical
# Summary of the method: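 Rat brain proteome was preincubated with test compound, then labelled with the serine hydrolase-directed probe FP-rhodamine. Proteins were separated by SDS-PAGE and scanned by in-gel fluorescence. Inhibition of individual serine hydrolases was scored as reduced probe labelling.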
# FAAH [7] = target: T2, FAAH; test: competitive ABPP of brain from inhibitor-treated mice; format: in vivo
# [8] = tested on: brain 2-AG, AA, AEA, PEA, OEA; test: brain lipid profile of inhibitor-treated mice; format: in vivo, mouse; conditions: 40 mg kg^−1 p.o., six days
# [9] = tested on: carboxylesterase (CES) enzymes; test: gel-based ABPP of liver, lung and spleen from inhibitor-treated mice; format: in vivo, mouse
# [10] = previously noted by the authors, no reference given; cited from earlier work
SMILES,pKa [1],potency for MAGL relative to FAAH (MAGL [2]),"FAAH reactivity (FAAH [3]; competitive ABPP, up to 10 μM)",IC50 (MAGL [4]),IC50 (FAAH [5]),IC50 (hMAGL),IC50 (hFAAH),additional off-target reactivity with other rat brain serine hydrolases [6],"FAAH inhibition / cross-reactivity (gel-based ABPP) (FAAH [3]; mouse brain proteome, concentration range tested 0.001–50 μM)",cross-reactivity with hFAAH (competitive ABPP) (hFAAH; lysates of HEK293T cells transfected with hFAAH),"brain FAAH inhibition, chronic dosing (FAAH [7]; 40 mg kg^−1 p.o., six days)","inhibition of brain FAAH (FAAH [7]; highest dose tested 40 mg kg^−1 p.o., 4 h)","brain 2-AG and NAE levels, chronic dosing [8]","CES inhibition in peripheral tissues, chronic dosing ([9]; 40 mg kg^−1 p.o., six days)","reactivity with CESs in liver, lung and spleen ([9]; 1–40 mg kg^−1 p.o., 4 h)",solubility in dosing vehicle [10]
OC(C(F)(F)F)C(F)(F)F [hexafluoroisopropanol],~ 9.3,–,–,–,–,–,–,–,–,–,–,–,–,–,–,–
O=C(OC(C(F)(F)F)C(F)(F)F)N1CCN(Cc2cccc(Oc3ccccc3)c2)CC1 [JW642],–,> 1000 fold,no observable FAAH reactivity up to 10 μM,0.014 µM,14 µM,0.0037 µM,20.6 µM,did not detect any additional off-target reactivity,–,–,–,–,–,–,–,–
CN(Cc1cccc(-c2ccncc2)c1)C(=O)OC(C(F)(F)F)C(F)(F)F [JW618],–,–,–,0.385 µM,> 50 µM,–,> 50 µM,did not detect any additional off-target reactivity,no detectable crossreactivity with FAAH,–,–,–,–,–,–,–
"O=C(Oc1ccc([N+](=O)[O-])cc1)N1CCC(C(O)(c2ccc3c(c2)OCO3)c2ccc3c(c2)OCO3)CC1 [JZL184, reference compound]",–,–,–,0.262 µM,3.57 µM,–,> 50 µM,–,–,no detectable cross-reactivity with FAAH up to 50 μM,"not only inhibited MAGL, but also FAAH",partially inhibit FAAH,increases in both 2-AG and NAEs,several CES enzymes in peripheral tissues,significant reactivity with several CESs,limited solubility
